According to ChEMBL document CHEMBL5058577, “EUbOPEN Chemogenomics Library 2 (Multiplex)” (2022):

Tested on: U2OS
Assay: Multiplex assay against U2OS
Format: toxicity, cell-based
Details: human
In short: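 Tubulin, mitochondrial-mass and membrane-permeability phenotypes are per cents of healthy-nucleus cells. Cells were gated by CellPathfinder machine learning into Hoechst high-intensity objects or normal cells, normal cells into healthy, pyknosed or fragmented nuclei, and pyknosed cells into mitotic or apoptotic. Before that, live cells stained at seeding with Hoechst33342, BioTracker Green Microtubule Cytoskeleton Dye, MitoTracker Red and Annexin V Alexa Fluor 680 were imaged on a CQ1 microscope at 37°C and 5% CO2 after compound addition.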

[1] = 12 h, 1 µM, compound concentration 1 uM, replicate 1
[2] = 12 h, 1 µM, compound concentration 1 uM, replicate 2
[3] = 12 h, 10 µM, compound concentration 10 uM, replicate 1
[4] = 12 h, 10 µM, compound concentration 10 uM, replicate 2
[5] = 24 h, 1 µM, compound concentration 1 uM, replicate 1
[6] = 24 h, 1 µM, compound concentration 1 uM, replicate 2
[7] = 24 h, 10 µM, compound concentration 10 uM, replicate 1
[8] = 24 h, 10 µM, compound concentration 10 uM, replicate 2
[9] = 48 h, 1 µM, compound concentration 1 uM, replicate 1
[10] = 48 h, 1 µM, compound concentration 1 uM, replicate 2
[11] = 48 h, 10 µM, compound concentration 10 uM, replicate 1
[12] = 48 h, 10 µM, compound concentration 10 uM, replicate 2

For COc1ccccc1N1CCN(C[C@@H](C(=O)NC(C)(C)C)c2ccccc2)CC1.Cl.Cl, the “Population Apoptotic (%)” value [1] was 73%, the “Population Fragmented Nuclei (%)” value [1] was 29% and the “Population Healthy Nuclei (%)” value [1] was 65%. The “Population Hoechst High Intensity Objects (%)” value [1] was 2%, the “Population Membrane Permeable-Phenotype (%)” value [1] was 5% and the “Population Mitochondria Different-Phenotype (%)” value [1] was 3%. For the same compound, the “Population Mitotic Cells (%)” value [1] was 26%, the “Population Normal (%)” value [1] was 97% and the “Population Pyknosed Nuclei (%)” value [1] was 5%. The “Population Tubulin-Different-Phenotype (%)” value [1] was 1%, the “Total Cell Count” value [1] was 281 and the “Population Apoptotic (%)” value [2] was 66%. For the same compound, the “Population Fragmented Nuclei (%)” value [2] was 14%, the “Population Healthy Nuclei (%)” value [2] was 80% and the “Population Hoechst High Intensity Objects (%)” value [2] was 1%. For the same compound, the “Population Membrane Permeable-Phenotype (%)” value [2] was 7%, the “Population Mitochondria Different-Phenotype (%)” value [2] was 2% and the “Population Mitotic Cells (%)” value [2] was 33%. The “Population Normal (%)” value [2] was 98%, the “Population Tubulin-Different-Phenotype (%)” value [2] was 3% and the “Total Cell Count” value [2] was 114. For the same compound, the “Population Apoptotic (%)” value [3] was 46%, the “Population Fragmented Nuclei (%)” value [3] was 35% and the “Population Healthy Nuclei (%)” value [3] was 49%. For the same compound, the “Population Hoechst High Intensity Objects (%)” value [3] was 3%, the “Population Membrane Permeable-Phenotype (%)” value [3] was 41% and the “Population Mitochondria Different-Phenotype (%)” value [3] was 41%. For the same compound, the “Population Mitotic Cells (%)” value [3] was 53%, the “Population Normal (%)” value [3] was 96% and the “Population Pyknosed Nuclei (%)” value [3] was 14%. The “Population Tubulin-Different-Phenotype (%)” value [3] was 41%, the “Total Cell Count” value [3] was 226 and the “Population Apoptotic (%)” value [4] was 50%. For the same compound, the “Population Fragmented Nuclei (%)” value [4] was 17%, the “Population Healthy Nuclei (%)” value [4] was 66% and the “Population Hoechst High Intensity Objects (%)” value [4] was 0%. For the same compound, the “Population Membrane Permeable-Phenotype (%)” value [4] was 49%, the “Population Mitochondria Different-Phenotype (%)” value [4] was 56% and the “Population Mitotic Cells (%)” value [4] was 50%. The “Population Normal (%)” value [4] was 99%, the “Population Pyknosed Nuclei (%)” value [4] was 15% and the “Population Tubulin-Different-Phenotype (%)” value [4] was 64%. The “Total Cell Count” value [4] was 102, the “Population Apoptotic (%)” value [5] was 68% and the “Population Fragmented Nuclei (%)” value [5] was 29%. The “Population Healthy Nuclei (%)” value [5] was 62%, the “Population Hoechst High Intensity Objects (%)” value [5] was 3% and the “Population Membrane Permeable-Phenotype (%)” value [5] was 7%. For the same compound, the “Population Mitochondria Different-Phenotype (%)” value [5] was 1%, the “Population Mitotic Cells (%)” value [5] was 32% and the “Population Normal (%)” value [5] was 96%. The “Population Pyknosed Nuclei (%)” value [5] was 8%, the “Population Tubulin-Different-Phenotype (%)” value [5] was 3% and the “Total Cell Count” value [5] was 320. The “Population Apoptotic (%)” value [6] was 80%, the “Population Fragmented Nuclei (%)” value [6] was 16% and the “Population Healthy Nuclei (%)” value [6] was 75%. For the same compound, the “Population Membrane Permeable-Phenotype (%)” value [6] was 5%, the “Population Mitochondria Different-Phenotype (%)” value [6] was 6% and the “Population Mitotic Cells (%)” value [6] was 20%. The “Population Tubulin-Different-Phenotype (%)” value [6] was 2%, the “Total Cell Count” value [6] was 129 and the “Population Apoptotic (%)” value [7] was 61%. For the same compound, the “Population Fragmented Nuclei (%)” value [7] was 38%, the “Population Healthy Nuclei (%)” value [7] was 42% and the “Population Hoechst High Intensity Objects (%)” value [7] was 5%. For the same compound, the “Population Membrane Permeable-Phenotype (%)” value [7] was 20%, the “Population Mitochondria Different-Phenotype (%)” value [7] was 33% and the “Population Mitotic Cells (%)” value [7] was 38%. The “Population Normal (%)” value [7] was 94%, the “Population Pyknosed Nuclei (%)” value [7] was 18% and the “Population Tubulin-Different-Phenotype (%)” value [7] was 25%. For the same compound, the “Total Cell Count” value [7] was 235, the “Population Apoptotic (%)” value [8] was 70% and the “Population Fragmented Nuclei (%)” value [8] was 20%. The “Population Healthy Nuclei (%)” value [8] was 63%, the “Population Membrane Permeable-Phenotype (%)” value [8] was 39% and the “Population Mitochondria Different-Phenotype (%)” value [8] was 61%. For the same compound, the “Population Mitotic Cells (%)” value [8] was 29%, the “Population Pyknosed Nuclei (%)” value [8] was 15% and the “Population Tubulin-Different-Phenotype (%)” value [8] was 52%. For the same compound, the “Total Cell Count” value [8] was 113, the “Population Apoptotic (%)” value [9] was 78% and the “Population Fragmented Nuclei (%)” value [9] was 21%. For the same compound, the “Population Healthy Nuclei (%)” value [9] was 66%, the “Population Hoechst High Intensity Objects (%)” value [9] was 2% and the “Population Membrane Permeable-Phenotype (%)” value [9] was 5%. The “Population Mitochondria Different-Phenotype (%)” value [9] was 1%, the “Population Mitotic Cells (%)” value [9] was 22% and the “Population Normal (%)” value [9] was 97%. The “Population Pyknosed Nuclei (%)” value [9] was 11%, the “Population Tubulin-Different-Phenotype (%)” value [9] was 1% and the “Total Cell Count” value [9] was 452. For the same compound, the “Population Apoptotic (%)” value [10] was 83%, the “Population Fragmented Nuclei (%)” value [10] was 16% and the “Population Healthy Nuclei (%)” value [10] was 72%. The “Population Hoechst High Intensity Objects (%)” value [10] was 4%, the “Population Membrane Permeable-Phenotype (%)” value [10] was 7% and the “Population Mitochondria Different-Phenotype (%)” value [10] was 2%. The “Population Mitotic Cells (%)” value [10] was 16%, the “Population Normal (%)” value [10] was 95% and the “Population Tubulin-Different-Phenotype (%)” value [10] was 4%. The “Total Cell Count” value [10] was 162, the “Population Apoptotic (%)” value [11] was 58% and the “Population Fragmented Nuclei (%)” value [11] was 33%. For the same compound, the “Population Healthy Nuclei (%)” value [11] was 44%, the “Population Hoechst High Intensity Objects (%)” value [11] was 4% and the “Population Membrane Permeable-Phenotype (%)” value [11] was 28%. The “Population Mitochondria Different-Phenotype (%)” value [11] was 30%, the “Population Mitotic Cells (%)” value [11] was 41% and the “Population Normal (%)” value [11] was 95%. The “Population Pyknosed Nuclei (%)” value [11] was 21%, the “Population Tubulin-Different-Phenotype (%)” value [11] was 21% and the “Total Cell Count” value [11] was 271. For the same compound, the “Population Apoptotic (%)” value [12] was 96%, the “Population Fragmented Nuclei (%)” value [12] was 18% and the “Population Healthy Nuclei (%)” value [12] was 58%. The “Population Hoechst High Intensity Objects (%)” value [12] was 8%, the “Population Membrane Permeable-Phenotype (%)” value [12] was 43% and the “Population Mitochondria Different-Phenotype (%)” value [12] was 29%. For the same compound, the “Population Mitotic Cells (%)” value [12] was 4%, the “Population Normal (%)” value [12] was 91% and the “Population Pyknosed Nuclei (%)” value [12] was 22%. For the same compound, the “Population Tubulin-Different-Phenotype (%)” value [12] was 35% and the “Total Cell Count” value [12] was 121.
